Measurements from publication PMC8851646 (ACS Omega, 2022).
Values after ≈ are worked out from the molar mass of the structure shown. Like-named read-outs stand apart in the source and are kept apart here.

Key:
[1] = test system: K. pneumoniae NB29017 co-cultured with T. pyriformis; experiment: T. pyriformis/K. pneumoniae; assay type: cell-based, Klebsiella pneumoniae; conditions: for activity in the Tp/Kp assay: manual pilot screens and D1 analog set
[2] = Compound stability, LC-MS of freshly dissolved powder; assay type: physicochemical; conditions: impure by LC–MS from freshly dissolved powder
[3] = test system: K. pneumoniae wbbM mutant (NB29018) co-cultured with T. pyriformis; experiment: Tp/Kp co-culture assay with cell surface-defective wbbM mutant; assay type: cell-based, Klebsiella pneumoniae; conditions: Tp threshold 4625–18,500 Tp/mL
[4] = test system: Staphylococcus aureus; experiment: Antibacterial MIC, Gram-positive control; assay type: cell-based; conditions: read-out: MIC Sa
[5] = test system: K. pneumoniae NB29017; experiment: Qualitative inhibition of mucoid appearance of colonies on solid LB agar; assay type: cell-based, Klebsiella pneumoniae; conditions: 4 fully mucoid, 0 nonmucoid, by eye
In short: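 Test compound dissolved in DMSO (12.8 mg/mL stock) and mixed into melted LB agar at 0–16 μg/mL final, then set in six-well plates. Mucoid wild-type NB29017 streaked for single colonies in each well. Plates incubated 18 h at 37 °C, then 2 h at 4 °C. Mucoid appearance scored by eye from 0 (none) to 4 (normal hypermucoid).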

[6] = test system: K. pneumoniae NB29017; experiment: Electron microscopy of cell surface material; assay type: cell-based, Klebsiella pneumoniae; conditions: grown in SM medium with 32 μg/mL compound
In short: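 K. pneumoniae NB29017 grown overnight with shaking at 37 °C in 10 mL SM medium, with or without test compound at 32 μg/mL. Diluted 1:50 into the same medium and grown to OD600 of about 2. Cells pelleted at 3000g and washed in Na-cacodylate pH 7.2. Fixed 2 h at 4 °C (2.5% glutaraldehyde, 1% tannic acid, 0.1 M Na-cacodylate, pH 7.2). Pelleted, taken up in cacodylate buffer and examined by electron microscopy.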

[7] = Cytotoxicity in K562 cells; assay type: cell-based; conditions: human
[8] = Red blood cell hemolysis; assay type: cell-based, sheep; conditions: sheep, erythrocytes from defibrinated sheep blood, pH 7.5
[9] = read-out: IC50 Tp/Kp, Table 1, freshly dissolved powder, top concentration 20 μM
[10] = read-out: Tp/Kp IC50, Table 2, expressed as μg/mL for comparison to agar values
[11] = read-out: Tp/Kp IC50, archived powder, side by side on the same assay plate, Tp set at 25000
[12] = read-out: Tp/Kp IC50, resynthesis batch, side by side on the same assay plate, Tp set at 25000

SMILES | activity in the Tp/Kp assay [1] | stability [2] | activity in the Tp/Kp wbbM assay [3] | MIC [4] | qualitative score on solid medium ([5]; 1 μg/mL compound in agar) | qualitative score on solid medium ([5]; 2 μg/mL compound in agar) | qualitative score on solid medium ([5]; 4 μg/mL compound in agar) | qualitative score on solid medium ([5]; 8 μg/mL compound in agar) | qualitative score on solid medium ([5]; 16 μg/mL compound in agar) | surface polysaccharide material by electron microscopy [6] | IC50 [1, 9] | IC50 [1, 10] | IC50 [1, 11] | IC50 [1, 12] | IC50 [7] | hemolysis at 1 h [8]
Oc1nc(S)nnc1-c1cccs1 [B1, OC1N=C(S)N=NC=1C2=CC=CS2] | active | – | – | – | – | – | – | – | – | – | – | – | – | – | – | –
COc1nc(SC)nnc1C [Di, COc1nc(nnc1C)SC] | inactive | – | – | – | – | – | – | – | – | – | – | – | – | – | – | –
Cc1cc(O)c(C)c(O)c1C(=O)O [compound 9, Cc1cc(O)c(C)c(O)c1C(O)=O] | active | – | – | – | – | – | – | – | – | – | – | – | – | – | – | –
O=C(O)c1ccccc1O [compound 10, OC(=O)c1ccccc1O] | active | – | – | – | – | – | – | – | – | – | – | – | – | – | – | –
Cc1cccc(O)c1C(=O)O [compound 16, Cc1cccc(O)c1C(O)=O] | active | – | – | – | – | – | – | – | – | – | – | – | – | – | – | –
CCOC(=O)/C(=N\NC(N)=S)c1cccs1 [compound 25, CCOC(=O)/C(=N\NC(N)=S)/C1=CC=CS1] | – | unstable | – | – | – | – | – | – | – | – | – | – | – | – | – | –
Cc1nnc(-c2ccccc2)nc1O [compound 34, Cc1nnc(nc1O)c2ccccc2] | active | – | retained activity | – | – | – | – | – | – | – | – | – | – | – | – | –
Cc1nnc(SCC(=O)Nc2ccc(Br)cc2)nc1O [compound 35, Cc1nnc(nc1O)SCC(=O)Nc2ccc(Br)cc2] | active | – | retained activity | – | – | – | – | – | – | – | – | – | – | – | – | –
COc1ccc(-c2csc(NC(=O)c3ccc(C(=O)Nc4nc(-c5ccc(OC)c(OC)c5)cs4)s3)n2)cc1OC [compound 62, COc1ccc(cc1OC)C5=CSC(NC(=O)C2=CC=C(S2)C(=O)NC3=NC(=CS3)c4cc(OC)c(cc4)OC)=N5] | – | – | retained potency | > 32 µg/mL | 2 | 0 | 0 | 0 | 0 | devoid of any surface material | 1 nM | 0.001 µg/mL | 1.7 nM | 0.67 nM | > 210000 nM | 11.7%
CCOC(=O)c1ccc2nc(NC(=O)c3cccs3)sc2c1 [compound 64, CCOC(=O)c3ccc2N=C(NC(=O)C1=CC=CS1)Sc2c3] | – | – | retained potency | > 128 µg/mL | 0 | 0 | 0 | 0 | 0 | – | 120 nM | 0.04 µg/mL | 362 nM | 186 nM | > 386000 nM | 14.9%
CCOc1ccc2nc(NC(=O)c3cc(=O)c4ccc(C)cc4o3)sc2c1 [compound 65, CCOc4ccc3N=C(NC(=O)C2=CC(=O)c1ccc(C)cc1O2)Sc3c4] | – | – | – | > 128 µg/mL | 2 | 2 | 2 | 2 | 1 | – | 70 nM | 0.03 µg/mL | – | – | > 168000 nM | 1.5%
O=C(Nc1nnc(Cl)s1)c1ccco1 [compound 67, O=C(NC1=NN=C(Cl)S1)C2=CC=CO2] | – | – | – | > 128 µg/mL | 1 | 0 | 0 | 0 | 0 | – | 490 nM | 0.11 µg/mL | – | – | > 557000 nM | 1.5%
Cc1cc(C)c2c(=O)cc(C(=O)Nc3nc4ccc(F)cc4s3)oc2c1 [compound 68, Cc2cc(C)c1C(=O)C=C(Oc1c2)C(=O)NC4=Nc3ccc(F)cc3S4] | – | – | – | > 128 µg/mL | 3 | 3 | 1 | 1 | 1 | – | 910 nM | – | – | – | > 348000 nM | 2.2%
COc1ccc(Br)c(/C=N/NC(=O)COc2ccc(-c3ccccc3)cc2)c1 [compound 69, COc3ccc(Br)c(/C=N/NC(=O)COc1ccc(cc1)c2ccccc2)c3] | – | – | – | > 128 µg/mL | 0 | 0 | 0 | 0 | 0 | – | 50 nM | – | – | – | > 291000 nM | 4.1%
O=C(/C=C/c1ccccc1)Nc1ccc(C(=O)Nc2nccs2)cc1 [compound 70, O=C(/C=C/c1ccccc1)Nc2ccc(cc2)C(=O)NC3=NC=CS3] | – | – | – | > 128 µg/mL | 3 | 1 | 0 | 0 | 0 | – | 1100 nM | – | – | – | > 367000 nM | 17.6%
CC12CC3(C)CC(C(=O)O)(C1)CC(C(=O)O)(C2)C3 [compound 73, CC12CC3(C)CC(C1)(CC(C2)(C3)C(O)=O)C(O)=O] | – | – | – | > 128 µg/mL | 4 | 3 | 3 | 3 | 2 | – | 1100 nM | – | – | – | > 508000 nM | 2.8%
CCOc1ccc2nc(NC(=O)c3ccc4ncsc4c3)sc2c1 [compound 74, CCOc4ccc3N=C(NC(=O)c2ccc1N=CSc1c2)Sc3c4] | – | – | – | > 128 µg/mL | 2 | 0 | 0 | 0 | 0 | – | 370 nM | – | – | – | > 361000 nM | 26.9%
CCOc1cccc(C(=O)Nc2ccc(-c3nc4ccccc4[nH]3)cc2)c1 [compound 79, CCOc1cccc(c1)C(=O)Nc2ccc(cc2)C4Nc3ccccc3N=4] | – | – | – | > 128 µg/mL | 2 | 2 | 2 | 2 | – | – | 1330 nM | – | – | – | 341000 nM | 40.6%
CCCCNC(=O)NS(=O)(=O)c1cccs1 [compound 82, CCCCNC(=O)NS(=O)(=O)C1=CC=CS1] | – | – | – | > 128 µg/mL | 4 | 4 | 3 | 3 | 2 | – | 2580 nM | – | – | – | > 489000 nM | 7.4%
O=C(O)c1cc(Br)ccc1F [compound 166, OC(=O)c1cc(Br)ccc1F] | – | – | – | > 128 µg/mL | – | – | – | – | – | – | 1300 nM | – | – | – | > 584000 nM | 2.5%
CCN(CC)/C(N)=N\c1ccc(NC(=O)c2ccc(C(=O)Nc3ccc(/N=C(\N)N(CC)CC)cc3)cc2)cc1 [compound 170, CCN(CC)/C(/N)=N/c1ccc(cc1)NC(=O)c2ccc(cc2)C(=O)Nc3ccc(cc3)\N=C(\N)/N(CC)CC] | – | – | – | 8 µg/mL (≈ 14.7 µM) | – | – | – | – | – | – | 2200 nM | – | – | – | 102000 nM | 1.9%
O=[N+]([O-])c1cnc2ccc(Cl)cc2c1O [compound 182, [O-][N+](=O)c2cnc1ccc(Cl)cc1c2O] | – | – | – | > 128 µg/mL | – | – | – | – | – | – | 420 nM | – | – | – | 75400 nM | 2.4%
O=C(CCCN1CCC(O)(c2ccc(Br)cc2)CC1)c1ccc(F)cc1 [compound 185, OC2(CCN(CCCC(=O)c1ccc(F)cc1)CC2)c3ccc(Br)cc3] | – | – | – | > 128 µg/mL | – | – | – | – | – | – | 850 nM | – | – | – | 16500 nM | 4.5%
COC1C(OC(C)=O)CC(=O)OC(C)CC2OC2/C=C/C(=O)C(C)CC(CC=O)C1OC1OC(C)C(OC2CC(C)(O)C(OC(=O)CC(C)C)C(C)O2)C(N(C)C)C1O (centres unmarked) [compound 186, COC4C(OC2OC(C)C(OC1CC(C)(O)C(OC(=O)CC(C)C)C(C)O1)C(C2O)N(C)C)C(CC=O)CC(C)C(=O)/C=C/C3OC3CC(C)OC(=O)CC4OC(C)=O] | – | – | – | 2 µg/mL (≈ 2.38 µM) | – | – | – | – | – | – | 5400 nM | – | – | – | 8540 nM | –
Cc1nc(O)n2ncc(Br)c2n1 [compound 187, CC2=NC1=C(Br)C=NN1C(O)=N2] | – | – | – | > 128 µg/mL | – | – | – | – | – | – | 160 nM | – | – | – | > 559000 nM | 2.5%
C=CC1(C)CC(OC(=O)CSc2ccc(N)cc2)C2(C)C(C)CCC3(CCC(=O)C32)C(C)C1O (centres unmarked) [compound 191, C=CC4(C)CC(OC(=O)CSc1ccc(N)cc1)C2(C)C(C)CCC3(CCC(=O)C23)C(C)C4O] | – | – | – | ≤ 0.06 µg/mL | – | – | – | – | – | – | 3220 nM | – | – | – | 35800 nM | 2%
